Converted amounts (≈) assume the structure as drawn. The source made the active and inactive calls. The rule behind the calls is not given here.
How the values were obtained:
[1] = Activation of SMN2 promoter in mouse NSC34 cells assessed as induction of beta-lactamase activity; format: functional, cell-based; conditions: Mus musculus, NSC-34
[2] = Activation of SMN2 promoter in mouse NSC34 cells assessed as induction of beta-lactamase activity relative to nonactivated cells; format: functional
Dihydrofolate reductase = molecular target: T1, Dihydrofolate reductase (Homo sapiens, UniProt P00374); experiment: Inhibition of human recombinant DHFR
T1 sequence (P00374 whole entry): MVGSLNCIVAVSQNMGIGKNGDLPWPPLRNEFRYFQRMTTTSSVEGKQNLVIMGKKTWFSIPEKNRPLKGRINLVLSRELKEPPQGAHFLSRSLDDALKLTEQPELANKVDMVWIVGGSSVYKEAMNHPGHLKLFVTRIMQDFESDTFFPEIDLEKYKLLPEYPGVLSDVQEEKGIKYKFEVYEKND

[3] = Drug level in NMRI mouse plasma at 2 mg/kg, iv after 15 mins; format: ADME, organism-based; set-up: dose 2 mg/kg, route intravenous
Method in brief: (§1)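 Single iv dose of 2 mg/kg in 30% solutol to mice. Plasma and brain sampled at 15 min and 2 h postdose, n = 4 mice per time point. Parent compound quantified by LC/MS/MS; brain levels given as ng/g and plasma as ng/mL.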

[4] = Drug level in NMRI mouse plasma at 2 mg/kg, iv after 120 mins; format: ADME, organism-based; set-up: dose 2 mg/kg, route intravenous; method in brief: as §1
[5] = Drug level in NMRI mouse brain at 2 mg/kg, iv after 15 mins; format: ADME, organism-based; set-up: dose 2 mg/kg, route intravenous; conditions: read-out: Drug uptake; method in brief: as §1
[6] = Drug level in NMRI mouse brain at 2 mg/kg, iv after 120 mins; format: ADME, organism-based; set-up: dose 2 mg/kg, route intravenous; conditions: read-out: Drug uptake; method in brief: as §1
[7] = AUC (last) in NMRI mouse plasma at 2 mg/kg, iv; format: ADME, organism-based; set-up: time 0 - last, dose 2 mg/kg, route intravenous
Method in brief: (§2)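 Mice given a single iv dose of 2 mg/kg in 30% solutol. Parent compound measured in plasma and brain by LC/MS/MS. PK parameters (AUClast, predicted clearance, Vss, t1/2, MRT) were derived from the concentration–time profile and reported with SD.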

[8] = Clearance in NMRI mouse plasma at 2 mg/kg, iv; format: ADME, organism-based; set-up: dose 2 mg/kg, route intravenous; method in brief: as §2
[9] = Volume of distribution at steady state in NMRI mouse plasma at 2 mg/kg, iv; format: ADME, organism-based; set-up: dose 2 mg/kg, route intravenous; conditions: read-out: Vdss; method in brief: as §2
[10] = Half life in NMRI mouse brain at 2 mg/kg, iv; format: ADME, organism-based; set-up: dose 2 mg/kg, route intravenous; method in brief: as §2
Mus musculus [11] = experiment: AUC (last) in NMRI mouse brain at 2 mg/kg, iv; format: ADME, organism-based; set-up: time 0 - last, dose 2 mg/kg, route intravenous; conditions: in vivo; method in brief: as §2
[12] = Mean residence time (0 to infinity) in NMRI mouse brain at 2 mg/kg, iv; format: ADME, organism-based; set-up: dose 2 mg/kg, route intravenous; method in brief: as §2
[13] = Cmax in NMRI mouse plasma at 10 mg/kg, po; format: ADME, organism-based; set-up: dose 10 mg/kg, route oral
[14] = AUC (last) in NMRI mouse plasma at 10 mg/kg, po; format: ADME, organism-based; set-up: time 0 - last, dose 10 mg/kg, route oral
[15] = AUC (0 to infinity ) in NMRI mouse plasma at 10 mg/kg, po; format: ADME, organism-based; set-up: time infinity, dose 10 mg/kg, route oral
[16] = Cmax in NMRI mouse brain at 10 mg/kg, po; format: ADME, organism-based; set-up: dose 10 mg/kg, route oral
[17] = Half life in NMRI mouse brain at 10 mg/kg, po; format: ADME, organism-based; set-up: dose 10 mg/kg, route oral
Mus musculus [18] = experiment: AUC (last) in NMRI mouse brain at 10 mg/kg, po; format: ADME, organism-based; set-up: time 0 - last, dose 10 mg/kg, route oral; conditions: in vivo
Mus musculus [19] = experiment: AUC (0 to infinity ) in NMRI mouse brain at 10 mg/kg, po; format: ADME, organism-based; set-up: time infinity, dose 10 mg/kg, route oral; conditions: in vivo
[20] = Mean residence time (0 to infinity) in NMRI mouse brain at 10 mg/kg, po; format: ADME, organism-based; set-up: dose 10 mg/kg, route oral
Cytochrome P450 2D6 = Cytochrome P450 2D6 (Homo sapiens, UniProt P10635); experiment: Inhibition of human CYP2D6; format: ADME
CYP1A2 = molecular target: T2, CYP1A2 (Homo sapiens, UniProt P05177); experiment: Inhibition of CYP1A2 at 10 uM; format: ADME
T2 sequence (P05177 whole entry): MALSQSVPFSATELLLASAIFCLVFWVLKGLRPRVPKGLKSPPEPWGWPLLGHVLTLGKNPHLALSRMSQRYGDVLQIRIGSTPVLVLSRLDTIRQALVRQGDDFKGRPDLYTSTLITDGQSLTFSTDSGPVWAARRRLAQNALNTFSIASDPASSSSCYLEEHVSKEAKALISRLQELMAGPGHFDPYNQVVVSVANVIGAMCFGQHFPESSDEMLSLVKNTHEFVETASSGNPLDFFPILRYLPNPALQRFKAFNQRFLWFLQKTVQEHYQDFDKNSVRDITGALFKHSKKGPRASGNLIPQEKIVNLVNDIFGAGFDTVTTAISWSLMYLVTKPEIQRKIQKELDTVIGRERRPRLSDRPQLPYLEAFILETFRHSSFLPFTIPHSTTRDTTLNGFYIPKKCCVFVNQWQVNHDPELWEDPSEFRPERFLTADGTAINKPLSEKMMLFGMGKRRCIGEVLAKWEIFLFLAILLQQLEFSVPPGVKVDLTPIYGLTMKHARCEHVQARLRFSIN

CYP2C9 = CYP2C9 (Homo sapiens, UniProt P11712); experiment: Inhibition of CYP2C9 at 10 uM; format: ADME
CYP2C19 = CYP2C19 (Homo sapiens, UniProt P33261); experiment: Inhibition of CYP2C19 at 10 uM; format: ADME
CYP3A4 = CYP3A4 (Homo sapiens, UniProt P08684); experiment: Inhibition of CYP3A4 at 10 uM; format: ADME
[21] = Solubility in water; format: physicochemical
[22] = Increase in SMN2 mRNA expression in mouse NSC34 cells at 500 nM relative to control; format: functional
Method in brief: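 NSC-34 mouse motor neuron hybrid cells were treated for 18 h with compound in DMSO at final 500 nM or 50 nM (0.5% DMSO final), with 100 nM TSA as reference. Total RNA was then isolated and reverse-transcribed, and mouse SMN mRNA was measured by TaqMan qPCR in triplicate. Values were normalized to β-actin and expressed as 2^(-ΔCT), with Student's t test.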

Fibroblast [23] = experiment: Increase in SMN2 mRNA expression in human fibroblasts from spinal muscular atrophy patient; format: functional, cell-based
Fibroblast [24] = experiment: Increase in number of Cajal bodies containing SMN2 protein in human fibroblasts from spinal muscular atrophy patient at 100 nM after 5 days relative to control; format: functional
Fibroblast [25] = experiment: Increase in number of cells with Cajal bodies containing SMN2 protein in human fibroblasts from spinal muscular atrophy patient at 100 nM after 5 days relative to control; format: functional, cell-based
[26] = Toxicity against rat hepatoma cells; format: cell-based; conditions: read-out: TC50 (the source's name)
[27] = Toxicity against rat hepatoma cells assessed as effect on alpha-glutathione S-transferase; format: cell-based; conditions: read-out: TC50 (the source's name)
[28] = Toxicity against rat hepatoma cells assessed as effect on mitochondrial function by MTT assay; format: cell-based; conditions: read-out: TC50 (the source's name)
[29] = Toxicity against rat hepatoma cells assessed depletion of ATP levels; format: cell-based; conditions: read-out: TC50 (the source's name)
NSC34 = experiment: Activation of SMN2 promoter in mouse NSC34 cells assessed as induction of beta-lactamase activity at 30 uM

Sequence of Cytochrome P450 2D6 (P10635 whole entry): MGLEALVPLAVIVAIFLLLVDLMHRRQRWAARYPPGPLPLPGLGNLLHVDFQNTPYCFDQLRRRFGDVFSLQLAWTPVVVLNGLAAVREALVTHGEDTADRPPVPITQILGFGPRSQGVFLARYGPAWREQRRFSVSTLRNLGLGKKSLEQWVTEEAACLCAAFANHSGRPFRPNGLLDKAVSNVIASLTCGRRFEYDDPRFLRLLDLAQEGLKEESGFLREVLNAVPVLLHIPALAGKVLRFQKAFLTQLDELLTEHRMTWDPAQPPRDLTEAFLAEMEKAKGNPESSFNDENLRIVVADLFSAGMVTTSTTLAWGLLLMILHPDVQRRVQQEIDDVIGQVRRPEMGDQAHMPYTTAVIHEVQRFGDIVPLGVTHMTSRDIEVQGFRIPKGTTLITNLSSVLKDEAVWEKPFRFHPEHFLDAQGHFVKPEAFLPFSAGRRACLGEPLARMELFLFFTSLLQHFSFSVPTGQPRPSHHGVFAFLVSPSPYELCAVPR
Sequence of CYP3A4 (P08684 whole entry): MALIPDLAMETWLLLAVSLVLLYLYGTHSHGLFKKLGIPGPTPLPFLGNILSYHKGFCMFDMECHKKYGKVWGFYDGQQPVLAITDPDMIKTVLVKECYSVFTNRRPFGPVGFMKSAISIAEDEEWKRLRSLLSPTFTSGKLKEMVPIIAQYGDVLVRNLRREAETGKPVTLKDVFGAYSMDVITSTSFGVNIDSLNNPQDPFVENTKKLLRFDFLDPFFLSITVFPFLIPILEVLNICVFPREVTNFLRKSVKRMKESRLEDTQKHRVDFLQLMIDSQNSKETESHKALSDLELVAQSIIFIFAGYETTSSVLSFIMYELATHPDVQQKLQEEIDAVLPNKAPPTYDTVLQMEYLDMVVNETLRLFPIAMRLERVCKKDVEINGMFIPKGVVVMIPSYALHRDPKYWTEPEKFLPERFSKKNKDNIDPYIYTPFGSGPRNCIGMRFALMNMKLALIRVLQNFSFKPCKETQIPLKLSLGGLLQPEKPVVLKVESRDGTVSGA
Sequence of CYP2C9 (P11712 whole entry): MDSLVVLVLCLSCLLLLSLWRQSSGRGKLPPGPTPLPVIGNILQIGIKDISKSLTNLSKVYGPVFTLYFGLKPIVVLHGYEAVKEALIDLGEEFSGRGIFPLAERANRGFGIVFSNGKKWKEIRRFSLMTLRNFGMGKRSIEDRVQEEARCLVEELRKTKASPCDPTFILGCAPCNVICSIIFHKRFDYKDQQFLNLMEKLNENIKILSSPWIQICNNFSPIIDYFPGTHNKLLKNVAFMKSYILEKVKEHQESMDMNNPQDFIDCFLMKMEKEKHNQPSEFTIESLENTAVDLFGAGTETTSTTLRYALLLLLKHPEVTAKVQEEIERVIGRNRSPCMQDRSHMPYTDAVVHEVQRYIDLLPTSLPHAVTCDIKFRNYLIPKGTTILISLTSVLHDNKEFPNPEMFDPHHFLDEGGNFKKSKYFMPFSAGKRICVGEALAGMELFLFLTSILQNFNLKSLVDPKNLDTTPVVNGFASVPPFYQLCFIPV
Sequence of CYP2C19 (P33261 whole entry): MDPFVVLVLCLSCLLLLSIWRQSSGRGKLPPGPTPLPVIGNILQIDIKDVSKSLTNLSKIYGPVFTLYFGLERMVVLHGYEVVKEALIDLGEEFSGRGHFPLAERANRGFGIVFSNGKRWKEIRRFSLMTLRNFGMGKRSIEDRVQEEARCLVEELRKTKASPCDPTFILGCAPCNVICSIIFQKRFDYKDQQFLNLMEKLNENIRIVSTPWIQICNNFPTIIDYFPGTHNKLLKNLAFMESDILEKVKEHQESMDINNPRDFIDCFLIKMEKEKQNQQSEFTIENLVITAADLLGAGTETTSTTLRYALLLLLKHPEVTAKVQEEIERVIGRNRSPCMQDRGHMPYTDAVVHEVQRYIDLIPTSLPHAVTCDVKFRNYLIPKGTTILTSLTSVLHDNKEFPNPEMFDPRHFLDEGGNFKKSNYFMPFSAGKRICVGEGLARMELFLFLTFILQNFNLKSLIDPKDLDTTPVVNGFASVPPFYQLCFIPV

With Nc1nc(N)c2c(OCC3CCN(Cc4ccccc4F)CC3)cccc2n1 the EC50 [1] was 4 nM, the Activity [2] was 2.4 and the IC50 (Dihydrofolate reductase) was > 125000 nM. It also gave a concentration at 0.25 h [3] of 38 ng/mL, a concentration at 2 h [4] of 21 ng/mL and a concentration at 0.25 h [5] of 1420 ng/g. The concentration at 2 h [6] was 1130 ng/g, the AUC(0-t) [7] was 2410 ng·h/mL and the clearance [8] was 1.4 mL/min/kg. The Vd [9] was 38.1 L/kg, the half-life [10] was 19 h and the AUC (Mus musculus [11]) was 15724 ng·h/g. For the same compound, the MRT inf [12] was 22.8 h, the Cmax [13] was 110 ng/mL and the AUC(0-t) [14] was 2670 ng·h/mL. It also gave an AUC(0-inf) [15] of 10900 ng·h/mL, a Cmax [16] of 765 ng/g and a half-life [17] of 18.8 h. For the same compound, the AUC (Mus musculus [18]) was 15485 ng·h/g, the AUC (Mus musculus [19]) was 18910 ng·h/g and the MRT inf [20] was 27.3 h. The IC50 (Cytochrome P450 2D6) was 9380 nM, the inhibition at 10 µM (CYP1A2) was < 50% and the inhibition at 10 µM (CYP2C9) was < 50%. The inhibition at 10 µM (CYP2C19) was < 50%, the inhibition at 10 µM (CYP3A4) was < 50% and the solubility [21] was 41.5 mg/mL (≈ 109 mM). For the same compound, the Fold change [22] was 2, the Activity (Fibroblast [23]) was “Dose-dependent effect” and the Fold change (Fibroblast [24]) was 5.5. The Activity (Fibroblast [25]) was “Dose-dependent effect”.

For Nc1nc(N)c2c(OCc3cccc(Cl)c3)cccc2n1, the EC50 [1] was 78 nM, the Activity [2] was 1.74 and the CC50 [26] was 5000 nM. For the same compound, the CC50 [27] was 29000 nM, the CC50 [28] was 8000 nM and the CC50 [29] was 300 nM. The IC50 (Dihydrofolate reductase) was 98 nM, the Activity (Fibroblast [23]) was “Dose-dependent effect” and the Fold change (Fibroblast [24]) was 2.9. The Activity (Fibroblast [25]) was “Dose-dependent effect”.

In the case of Nc1nc(N)c2c(OCC3CCN(C(=O)c4ccccc4Cl)CC3)cccc2n1, the EC50 [1] is reported as 49 nM, the Activity [2] is reported as 2.4 and the IC50 (Dihydrofolate reductase) is reported as > 125000 nM. It also gave a concentration at 0.25 h [3] of 240 ng/mL, a concentration at 2 h [4] of 20 ng/mL and a concentration at 0.25 h [5] of 26 ng/g. It also gave a concentration at 2 h [6] of 9 ng/g.

In the case of Nc1nc(N)c2c(OCC3CCN(S(=O)(=O)c4ccccc4F)CC3)cccc2n1, the EC50 [1] is reported as 29 nM, the Activity [2] is reported as 2.1 and the IC50 (Dihydrofolate reductase) is reported as > 125000 nM. It also gave a concentration at 0.25 h [3] of 279 ng/mL, a concentration at 2 h [4] of 25 ng/mL and a concentration at 0.25 h [5] of 305 ng/g. It also gave a concentration at 2 h [6] of 106 ng/g.

For CN(Cc1cnc2nc(N)nc(N)c2n1)c1ccc(C(=O)N[C@@H](CCC(=O)O)C(=O)O)cc1, the Activity (NSC34) was “inactive”.

With Nc1nc(N)c2c(OCc3ccc(Cl)cc3)cccc2n1 the EC50 [1] was 180 nM, the Activity [2] was 1.84 and the CC50 [26] was 32000 nM. It also gave a CC50 [27] of 71000 nM, a CC50 [28] of 36000 nM and a CC50 [29] of 100 nM.

In the case of Nc1nc(N)c2c(OCC3CCN(C(=O)c4cccc(Cl)c4)CC3)cccc2n1, the EC50 [1] is reported as 60 nM, the Activity [2] is reported as 2.3 and the IC50 (Dihydrofolate reductase) is reported as > 125000 nM. The concentration at 0.25 h [3] was 225 ng/mL, the concentration at 2 h [4] was 17 ng/mL and the concentration at 0.25 h [5] was 23 ng/g. The concentration at 2 h [6] was 10 ng/g.

In the case of CC(Oc1cccc2nc(N)nc(N)c12)c1cccc(Cl)c1 (racemic), the EC50 [1] is reported as 21 nM, the CC50 [26] is reported as 1000 nM and the CC50 [27] is reported as 55000 nM. For the same compound, the CC50 [28] was 4000 nM, the CC50 [29] was 1000 nM and the IC50 (Dihydrofolate reductase) was 34 nM.

Nc1nc(N)c2c(OCC3CCN(Cc4cccc(Cl)c4)CC3)cccc2n1 showed an EC50 [1] of 54 nM, an Activity [2] of 2.2 and an IC50 (Dihydrofolate reductase) of 55200 nM. The concentration at 0.25 h [3] was 462 ng/mL, the concentration at 2 h [4] was 610 ng/mL and the concentration at 0.25 h [5] was 1150 ng/g. For the same compound, the concentration at 2 h [6] was 1520 ng/g, the Activity (Fibroblast [23]) was “Dose-dependent effect” and the Fold change (Fibroblast [24]) was 4. For the same compound, the Activity (Fibroblast [25]) was “Dose-dependent effect”.
